Experimental data published in PMC5543507 (Cancer Science, 2017).
Several values for one entry are separate records, joined by “and”; a condition that tells them apart may be missing. Equal values may be shown once. Marks after values point to notes of the source that are not given here.

How the values were obtained:
[1] = tested on: select advanced hematologic malignancies; assay: Preliminary clinical activity by disease-specific response criteria; assay type: in vivo, Japanese patients
In short: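 Patients aged ≥20 years had refractory, resistant or intolerant MDS, MF, CMML, CML or AML. They took oral test compound once daily at 25, 50 or 100 mg in 28-day cycles, after a lead-in dose on Day −5. Response was judged by disease-specific criteria and summarised with descriptive statistics.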

GLI1 expression [2] = assay: GLI1 expression in normal skin biopsies; assay type: in vivo, Japanese patients; settings: for Downregulation of GLI1 expression from skin biopsies: steady state (Cycle 1 Day 21 vs screening)
In short: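 Adults with advanced hematologic malignancies received once-daily oral test compound at 25, 50 or 100 mg in 28-day cycles, after a single lead-in dose on Day −5. Normal skin biopsies were taken at screening and on Cycle 1 Day 21. Expression of Hh pathway-regulated genes was measured relative to baseline, matched to PK sampling where possible, and summarised graphically and descriptively.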

GLI1 expression [3] = settings: advanced solid tumors; 80–640 mg; cited from earlier work
[4] = tested on: patients with select advanced myeloid malignancies and solid tumors; settings: phase I dose-escalation study, United States and Italy; cited from earlier work
[5] = tested on: leukemic stem cell (LSC) burden in xenograft models; settings: cited from earlier work
solid tumors = settings: glasdegib monotherapy; cited from earlier work
[6] = 5–600 mg dose range; cited from earlier work
[7] = Plasma pharmacokinetics after single and multiple oral doses; assay type: in vivo, Japanese patients; settings: for half-life / AUC(0-inf) / Tmax / Vd/F: human, plasma; for C trough: multiple dose, Cycle 1/Day 21; for C trough / CL/F: geometric mean (geometric %CV); for CL/F: single dose
In short: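 Dosing was oral, once daily, at 25, 50 or 100 mg (3 + 3 design), with a single lead-in dose on Day −5. Serial blood was drawn on Day −5 and on Cycle 1 Days 1, 8, 15 and 21, then on Day 1 of later cycles. Plasma drug was assayed by a validated method (LLOQ 3.00 ng/mL). Cmax, Tmax and AUC came from noncompartmental analysis.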

SMO = settings: preclinical studies; cited from earlier work
hematologic malignancies = settings: cited from earlier work
[8] = tested on: Japanese patients with select advanced hematologic malignancies; assay: Safety: adverse events and dose-limiting toxicities, phase I trial of glasdegib; assay type: in vivo
In short: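 Once-daily oral dosing at 25, 50 or 100 mg followed a 3 + 3 design. AEs, serious AEs and laboratory tests were monitored until 28 days after the last dose or until drug-related toxicities resolved, graded by NCI CTCAE v4.0. DLT window: Day −5 to Cycle 1 Day 28. DLTs: grade ≥3 nonhematologic toxicity; myelosuppression lasting ≥42 days; grade ≥3 QTc prolongation (≥501 ms).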

CN1CC[C@@H](NC(=O)Nc2ccc(C#N)cc2)C[C@@H]1c1nc2ccccc2[nH]1 [glasdegib]
AML patients achieving stable disease ([1]; 25 mg): 1 patients | MDS patients achieving stable disease ([1]; 25 mg): 1 | AML patients achieving stable disease ([1]; 50 mg): 1 patients | MDS patients achieving stable disease ([1]; 100 mg): 1 | AML patients achieving stable disease ([1]; 100-mg group): 2 patients | AML patients with morphological complete remission as best response ([1]; 100-mg group, 8% of 13): 1 patient | AML patients achieving stable disease ([1]; all dose groups, 31%): Four | Downregulation of GLI1 expression from skin biopsies (GLI1 expression [2]; 50 mg group): > 80% | Downregulation of GLI1 expression from skin biopsies (GLI1 expression [2]; 100 mg group): > 80% | Marked downregulation of GLI1 expression from skin biopsies (GLI1 expression [2]; steady state, 25-mg group): not observed | Downregulation of GLI1 expression in surrogate tissue (GLI1 expression [3]): > 80% | Tolerability [4]: well tolerated | Antitumor activity in vivo ([5]; preclinical studies): significant antitumor activity | Leukemic stem cell (LSC) burden ([5]; xenograft models): significant reduction | Patients with prolonged (≥6 months) stabilization of disease (solid tumors): 13% | Patients with stable disease (solid tumors): 35% | Dose proportionality of pharmacokinetics [6]: dose‐proportional | Dose proportionality of maximum plasma concentration and exposure ([7]; 25–100 mg): broadly dose‐proportional | half-life ([7]; oral): 20.7 ± 7.7 h | AUC(0-inf) ([7]; po, 25 mg): 3350 ng·h/mL | Tmax ([7]; po, 25 mg): 2 h | Vd/F ([7]; po, 25 mg): 165 L | half-life ([7]; po, 25 mg): 15.3 h | AUC(0-inf) ([7]; po, 50 mg): 9590 ng·h/mL | Tmax ([7]; po, 50 mg): 4 h | Vd/F ([7]; po, 50 mg): 225 L | half-life ([7]; po, 50 mg): 30.3 h | AUC(0-inf) ([7]; po, 100 mg): 13100 ng·h/mL | Tmax ([7]; po, 100 mg): 2 h | Vd/F ([7]; po, 100 mg): 184 L | half-life ([7]; po, 100 mg): 17.1 h | C trough ([7]; 50 mg q.d.): 240 (37) ng/mL | C trough ([7]; 100 mg q.d.): 343 (35) ng/mL | CL/F ([7]; 25 mg oral): 7.47 (68) L/h | CL/F ([7]; 50 mg oral): 5.22 (64) L/h | CL/F ([7]; 100 mg oral): 7.63 (20) L/h | Inhibition of SMO in vitro (SMO): inhibited SMO in vitro | Patients with some suggestion of clinical activity (hematologic malignancies; European and American patients with hematologic malignancies): 23 of 47 | Patients with preliminary clinical activity (hematologic malignancies; phase I dose-escalation study, United States and Italy): approximately half | Permanent discontinuation of treatment due to AE ([8]; 50 mg group): 3 patients | Permanent discontinuation of treatment due to AE ([8]; 100 mg group): 1 patient | Severity of treatment-emergent, treatment-related AE ([8]; 9 of 13 patients with treatment-related AE): 1–3 grade | Leukopenia, grade 4 treatment-emergent AE ([8]; 13 patients, 8%): 1 n | Neutropenia, grade 4 treatment-emergent AE ([8]; 13 patients, 8%): 1 n | Reduced platelet count, grade 4 treatment-emergent AE ([8]; 13 patients, 8%): 1 n | Thrombocytopenia, grade 4 treatment-emergent AE ([8]; 13 patients, 8%): 1 n | Anemia, grade 3 treatment-emergent all-causality AE ([8]; 13 patients, 15%): 2 n | Hypokalemia, grade 3 treatment-emergent all-causality AE ([8]; 13 patients, 15%): 2 n | Thrombocytopenia, grade 3 treatment-emergent all-causality AE ([8]; 13 patients, 15%): 2 n | Treatment temporarily discontinued or dose reduced due to a treatment-related AE ([8]; 13 patients, 23%, grade 1 muscle cramp, grade 1 dysgeusia, grade 1–3 pyrexia): 3 patients | First-cycle dose-limiting toxicities (DLT) ([8]; 13 patients, 25, 50 and 100 mg q.d., Day −5 to Day 28 of Cycle 1): No DLT were observed | Temporary discontinuations for an all-cause AE ([8]; 50-mg group): 1 patient | Temporary discontinuations for an all-cause AE ([8]; 100-mg group, 23%): 3 patients | Grade 4 or 5 treatment-related adverse events ([8]; N = 13): No grade 4 or 5 treatment‐related adverse events were reported in this study. | Pyrexia, grade 3 treatment-related ([8]; N = 13): a One patient experienced grade 3 treatment‐related pyrexia. | Any adverse event, treatment-emergent all-causality, all grades ([8]; N = 13, 25, 50 and 100 mg q.d. oral pooled): 13 (100.0) n (%) | Alopecia, all-causality, all grades ([8]; N = 13, all doses pooled): 4 (30.8) n (%) | Alopecia, all-causality, ≥Grade 3 ([8]; N = 13, all doses pooled): 0 n (%) | Alopecia, treatment-related, Grade 3 ([8]; N = 13, all doses pooled): 0 n (%) | Alopecia, treatment-related, all grades ([8]; N = 13, all doses pooled): 4 (30.8) n (%) | Any adverse event, treatment-emergent all-causality, ≥Grade 3 ([8]; N = 13, all doses pooled): 7 (53.8) n (%) | Any adverse event, treatment-emergent treatment-related, all grades ([8]; N = 13, all doses pooled): 9 n (%) and 9 (69.2) n (%) | Any adverse event, treatment-related, Grade 3 ([8]; N = 13, all doses pooled): 1 (7.7) ^a n (%) | Blood creatinine phosphokinase increased, all-causality, all grades ([8]; N = 13, all doses pooled): 3 (23.1) n (%) | Blood creatinine phosphokinase increased, all-causality, ≥Grade 3 ([8]; N = 13, all doses pooled): 0 n (%) | Blood creatinine phosphokinase increased, treatment-related, Grade 3 ([8]; N = 13, all doses pooled): 0 n (%) | Blood creatinine phosphokinase increased, treatment-related, all grades ([8]; N = 13, all doses pooled): 3 (23.1) n (%) | Constipation, all-causality, all grades ([8]; N = 13, all doses pooled): 6 (46.2) n (%) | Constipation, all-causality, ≥Grade 3 ([8]; N = 13, all doses pooled): 0 n (%) | Constipation, treatment-related, Grade 3 ([8]; N = 13, all doses pooled): 0 n (%) | Constipation, treatment-related, all grades ([8]; N = 13, all doses pooled): 3 (23.1) n (%) | Decreased appetite, all-causality, all grades ([8]; N = 13, all doses pooled): 6 (46.2) n (%) | Decreased appetite, all-causality, ≥Grade 3 ([8]; N = 13, all doses pooled): 0 n (%) | Decreased appetite, treatment-related, Grade 3 ([8]; N = 13, all doses pooled): 0 n (%) | Decreased appetite, treatment-related, all grades ([8]; N = 13, all doses pooled): 4 (30.8) n (%) | Diarrhea, all-causality, all grades ([8]; N = 13, all doses pooled): 3 (23.1) n (%) | Diarrhea, all-causality, ≥Grade 3 ([8]; N = 13, all doses pooled): 0 n (%) | Diarrhea, treatment-related, Grade 3 ([8]; N = 13, all doses pooled): 0 n (%) | Diarrhea, treatment-related, all grades ([8]; N = 13, all doses pooled): 3 (23.1) n (%) | Dysgeusia, all-causality, all grades ([8]; N = 13, all doses pooled): 9 (69.2) n (%) | Dysgeusia, all-causality, ≥Grade 3 ([8]; N = 13, all doses pooled): 0 n (%) | Dysgeusia, treatment-related, Grade 3 ([8]; N = 13, all doses pooled): 0 n (%) | Dysgeusia, treatment-related, all grades ([8]; N = 13, all doses pooled): 9 (69.2) n (%) | Fatigue, all-causality, all grades ([8]; N = 13, all doses pooled): 3 (23.1) n (%) | Fatigue, all-causality, ≥Grade 3 ([8]; N = 13, all doses pooled): 0 n (%) | Hypokalemia, all-causality, all grades ([8]; N = 13, all doses pooled): 3 (23.1) n (%) | Hypokalemia, all-causality, ≥Grade 3 ([8]; N = 13, all doses pooled): 2 (15.4) n (%) | Muscle spasms, all-causality, all grades ([8]; N = 13, all doses pooled): 6 (46.2) n (%) | Muscle spasms, all-causality, ≥Grade 3 ([8]; N = 13, all doses pooled): 0 n (%) | Muscle spasms, treatment-related, Grade 3 ([8]; N = 13, all doses pooled): 0 n (%) | Muscle spasms, treatment-related, all grades ([8]; N = 13, all doses pooled): 5 (38.5) n (%) | Pyrexia, all-causality, all grades ([8]; N = 13, all doses pooled): 6 (46.2) n (%) | Pyrexia, all-causality, ≥Grade 3 ([8]; N = 13, all doses pooled): 1 (7.7) n (%) | Thrombocytopenia, all-causality, all grades ([8]; N = 13, all doses pooled): 3 (23.1) n (%) | Thrombocytopenia, all-causality, ≥Grade 3 ([8]; N = 13, all doses pooled): 3 (23.1) n (%) | Weight decreased, all-causality, all grades ([8]; N = 13, all doses pooled): 3 (23.1) n (%) | Weight decreased, all-causality, ≥Grade 3 ([8]; N = 13, all doses pooled): 0 n (%) | Overall safety and tolerability ([8]; dose levels tested (25–100 mg)): safe and well tolerated | Maximum tolerated dose ([8]; doses up to 100 mg q.d.): not reached
